Measured values as given in ChEMBL document CHEMBL1139553, “Synthesis of dehydroalanine fragments as thiostrepton side chain mimetics” (Bioorg Med Chem Lett, 2005).

Experiments:
[1] = test system: Ribosome; assay: Inhibition of bacterial translation by blocking the function of the ribosomal GTPase center at 400 uM concentration; assay type: subcellular; details: Escherichia coli
In short: (§1)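 Translation inhibition was tested at a single compound concentration, since limited solubility ruled out dose-response data at higher concentrations. Percent inhibition is the mean of three replicate experiments per compound (±10%).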

[2] = test system: Ribosome; assay: Inhibition of bacterial translation by blocking the function of the ribosomal GTPase center at 15 uM concentration; assay type: subcellular; details: Escherichia coli; in short: as §1
[3] = test system: Ribosome; assay: Inhibition of bacterial translation by blocking the function of the ribosomal GTPase center at 0.17 uM concentration; assay type: subcellular; details: Escherichia coli; in short: as §1
[4] = test system: Ribosome; assay: Inhibition of bacterial translation by blocking the function of the ribosomal GTPase center at 150 uM concentration; assay type: subcellular; details: Escherichia coli; in short: as §1
[5] = target: Ribosome; assay: Inhibition of bacterial translation by blocking the function of the ribosomal GTPase center; assay type: subcellular, Escherichia coli

| SMILES | inhibition [1] [%] | further results |
| --- | --- | --- |
| C=C(NC(=O)c1csc(-c2cccnc2)n1)C(=O)N[C@@H](COC(C)(C)C)C(=O)OC | 30 | – |
| C=C(NC(=O)c1csc(-c2cccnc2)n1)C(=O)N[C@@H](Cc1c[nH]c2ccccc12)C(=O)OC | – | inhibition [2]: 20% |
| C=C(NC(=O)C(=C)NC(=O)c1csc(C2=N[C@@H]3c4csc(n4)[C@H]4NC(=O)c5csc(n5)[C@H]([C@](C)(O)[C@@H](C)O)NC(=O)[C@H]5CSC(=N5)/C(=C/C)NC(=O)[C@H]([C@@H](C)O)NC(=O)c5csc(n5)[C@]3(CC2)NC(=O)[C@H](C)NC(=O)C(=C)NC(=O)[C@H](C)NC(=O)[C@H]([C@@H](C)CC)N[C@@H]2C=Cc3c([C@H](C)O)cc(nc3[C@H]2O)C(=O)O[C@@H]4C)n1)C(N)=O | – | inhibition [3]: 50% |
| C=C(NC(=O)c1cnccn1)C(=O)NC(=C)C(=O)OC | 30 | – |
| C=C(NC(=O)c1csc(-c2ccncc2)n1)C(=O)N[C@@H](COC(C)(C)C)C(=O)OC | – | inhibition [4]: 5% |
| C=C(NC(=O)c1cnccn1)C(=O)N[C@@H](Cc1cn(C(=O)OC(C)(C)C)c2ccccc12)C(=O)OC | – | inhibition [4]: 10% |
| C=C(NC(=O)c1ccccn1)C(=O)N[C@@H](COC(C)(C)C)C(=O)OC | 40 | – |
| C=C(NC(=O)c1ccccn1)C(=O)N[C@@H](Cc1cn(C(=O)OC(C)(C)C)c2ccccc12)C(=O)OC | – | inhibition [4]: 20% |
| C=C(NC(=O)c1ccccn1)C(=O)N1CCC[C@H]1C(=O)OC | 4 | – |
| C=C(NC(=O)c1csc(-c2cccnc2)n1)C(=O)N1CCC[C@H]1C(=O)OC | 20 | – |
| C=C(NC(=O)c1csc(-c2cccnc2)n1)C(=O)N[C@@H](Cc1cn(C(=O)OC(C)(C)C)c2ccccc12)C(=O)OC | – | IC50 [5]: 40 µM |
| C=C(NC(=O)c1cnccn1)C(=O)N1CCC[C@H]1C(=O)OC | 25 | – |
| C=C(NC(=O)c1cnccn1)C(=O)N[C@@H](COC(C)(C)C)C(=O)OC | 15 | – |
